A short description of assay [1]: Displacement of 125I-[Tyr3]-NT from HA-tagged human NTS1 R212E mutant receptor expressed in HEK293 cell membranes after 30 mins by gamma counting analysis. A digest of the protocol:
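Membranes from HEK293 cells transfected with human HA-tagged NTS1-R212E (10 μg DNA, PEI), prepared fresh 48 h post-transfection. 50 μg membrane incubated with 130 pM 125I-[Tyr3]-NT in 50 mM Tris-HCl pH 7.5, 0.2% BSA with competitor 10^-11 to 10^-5 M, 30 min at 25 °C. Nonspecific binding defined with 10^-5 M NT[8-13]. Filtration, γ-counting. IC50 converted to Ki via Cheng−Prusoff; at least three experiments.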

Assay [2] has as its target Neurotensin receptor type 1 (Homo sapiens, UniProt P30989). Put plainly: Displacement of 125I-[Tyr3]-NT from human NTS1 receptor expressed in CHOK1 cell membranes after 30 mins by gamma counting analysis. (In general: Loss of bound radioactivity is the signal in a displacement assay; it reports binding, not function.)
The species named for assay [3] is Homo sapiens. Put plainly: Selectivity ratio of Ki for human NTS1 receptor expressed in CHOK1 cell membrane to Ki for human NTS2 receptor expressed in human 1321N1 cell membranes. In kind it is cell-based.
For assay [4], the species on record is Homo sapiens. The assay can be described thus: Selectivity ratio of Ki for human NTS1 receptor expressed in CHOK1 cell membranes to Ki for HA-tagged human NTS1 R212E mutant receptor expressed in HEK293 cell membranes. In kind it is cell-based. A digest of the protocol: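 Ki was taken on two receptors. WT: 15 μg CHO-K1 hNTS1 membrane with 45 pM 125I-[Tyr3]-NT. R212E: HEK293 cells transfected by PEI with HA-tagged hNTS1-R212E, membranes made 48 h later; 50 μg membrane with 130 pM tracer. Both ran in Tris-HCl pH7.5 with 0.2% BSA, 30 min at 25 °C, with filtration and γ-counting. IC50 was converted to Ki by Cheng–Prusoff, and the ratio taken as WT Ki over mutant Ki.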

In assay [5] the target is T1, Neurotensin receptor type 2 (Homo sapiens, UniProt O95665). Put plainly: Displacement of 125I-[Tyr3]-NT from human NTS2 receptor expressed in human 1321N1 cell membranes after 30 mins by gamma counting analysis. A digest of the protocol:
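Fresh membranes from 1321N1 cells stably expressing hNTS2 (DMEM, 10% FBS, G418). Nonspecific binding defined with 10^-5 M NT[8-13]. Filtration, γ-counting. IC50 converted to Ki via Cheng−Prusoff; mean of at least three experiments.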

Assay [6] deals with T1, Neurotensin receptor type 2. Put plainly: Displacement of 125I-[Tyr3]-NT from human NTS2 receptor. The gist of the method:
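Fresh membranes from 1321N1 cells stably expressing hNTS2 (DMEM, 10% FBS, G418). 50 μg membrane incubated with 255 pM 125I-[Tyr3]-NT in 50 mM Tris-HCl pH 7.5, 0.2% BSA with competitor 10^-11 to 10^-5 M, 30 min at 25 °C. Nonspecific binding defined with 10^-5 M NT[8-13]. Filtration, γ-counting. IC50 converted to Ki via Cheng−Prusoff; mean of at least three experiments.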

Consider nine molecules from ChEMBL document CHEMBL4049427, “Use of Molecular Modeling to Design Selective NTS2 Neurotensin Analogues” (J Med Chem, 2017).

Square brackets hold non-standard residues; d marks the D form. Peptide text beside a SMILES is read from it. ξ: configuration not given here. ξOrn = NCCCC(N)C(=O)O Bounds are passed on as bounds.

T1 sequence (O95665 whole entry): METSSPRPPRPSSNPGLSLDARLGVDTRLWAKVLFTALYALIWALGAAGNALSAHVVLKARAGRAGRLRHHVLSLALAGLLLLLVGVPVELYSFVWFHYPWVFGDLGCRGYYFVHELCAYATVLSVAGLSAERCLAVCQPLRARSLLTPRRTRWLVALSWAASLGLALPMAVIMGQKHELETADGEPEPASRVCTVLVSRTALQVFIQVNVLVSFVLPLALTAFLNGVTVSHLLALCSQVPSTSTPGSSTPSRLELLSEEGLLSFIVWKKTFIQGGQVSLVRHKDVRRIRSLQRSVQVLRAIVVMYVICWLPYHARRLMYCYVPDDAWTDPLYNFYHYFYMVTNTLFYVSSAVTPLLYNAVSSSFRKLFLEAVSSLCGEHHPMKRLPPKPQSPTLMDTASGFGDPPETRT
Neurotensin receptor type 1, sequence (P30989 whole entry): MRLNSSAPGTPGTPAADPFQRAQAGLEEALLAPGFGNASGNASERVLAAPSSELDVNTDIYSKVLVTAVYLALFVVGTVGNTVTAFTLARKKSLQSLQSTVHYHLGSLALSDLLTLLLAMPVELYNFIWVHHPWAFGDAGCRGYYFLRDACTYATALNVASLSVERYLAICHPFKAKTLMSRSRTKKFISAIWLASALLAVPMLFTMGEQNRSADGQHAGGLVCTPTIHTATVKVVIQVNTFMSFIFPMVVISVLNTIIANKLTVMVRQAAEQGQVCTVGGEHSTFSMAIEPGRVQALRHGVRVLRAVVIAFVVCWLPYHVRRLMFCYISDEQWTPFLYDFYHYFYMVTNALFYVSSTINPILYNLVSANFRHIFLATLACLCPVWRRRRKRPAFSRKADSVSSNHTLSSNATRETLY

Regarding `CC[C@H](C)[C@H](NC(=O)[C@H](CCCCN)NC(=O)[C@@H]1CCCN1C(=O)[C@H](CCCCN)NC(=O)[C@@H](N)CCCCN)C(=O)N[C@@H](C[Si](C)(C)C)C(=O)O`, the Ki (commonly a measure of affinity in units of concentration, obtained from inhibition or displacement) in assay [1] came to 127 nM; in assay [2], 663 nM.
Turning to H-KKPKIL-OH, the Ki came out at 199 nM in assay [1], 5700 nM in assay [2] and 262 nM in assay [5]. In addition, the Ratio Ki in assay [3] is 21.8; in assay [4], 28.6.
Consider H-KKPDIL-OH, for which the inhibition constant Ki in assay [1] was more than 10000 nM; in assay [2], more than 10000 nM; in assay [5], 4200 nM.
As for H-KKPEIL-OH, the Ki in assay [1] is more than 10000 nM; in assay [2], more than 10000 nM; in assay [5], 1600 nM.
Consider `CC[C@H](C)[C@H](NC(=O)[C@H](Cc1ccc(O)cc1)NC(=O)[C@@H]1CCCN1C(=O)[C@H](CCCNC(=N)N)NC(=O)[C@@H](N)CCCNC(=N)N)C(=O)N[C@@H](CC(C)C)C(=O)O`, for which the affinity in assay [1] corresponds to a Ki of 4.69 nM.
With `CC[C@H](C)[C@H](NC(=O)C(CCCN)NC(=O)[C@@H]1CCCN1C(=O)[C@H](CCCCN)NC(=O)[C@@H](N)CCCCN)C(=O)N[C@@H](CC(C)C)C(=O)O` (stereo partly drawn) (H-KKP[ξOrn]IL-OH), the Ki was more than 10000 nM in assay [2] and 619 nM in assay [5].
On to `CC[C@H](C)[C@H](NC(=O)[C@H](Cc1ccc(O)cc1)NC(=O)[C@@H]1CCCN1C(=O)[C@H](CCCCN)NC(=O)[C@@H](N)CCCCN)C(=O)N[C@@H](CC(C)C)C(=O)O`, for which the Ki in assay [6] amounted to 0.95 nM. In other words, the sub-nanomolar range.
Consider `CC[C@H](C)[C@H](NC(=O)[C@H](CCCCN)NC(=O)[C@@H]1CCCN1C(=O)[C@H](CCCCN)NC(=O)[C@@H](N)CCCCN)C(=O)N[C@H](C[Si](C)(C)C)C(=O)O`, for which the values for the Ratio Ki in assay [3] and in assay [4] were 9.9 and 5.22, respectively. The Ki in assay [5] came to 67 nM.
For the molecule H-KKPHIL-OH, the Ratio Ki in assay [3] turned out to be 0.96. The Ki in assay [2] was found to be 456 nM; in assay [5] it was 474 nM.
